Laboratory results reported in ChEMBL document CHEMBL3351741, “Fused heterocycles bearing bridgehead nitrogen as potent HIV-1 NNRTIs. Part 2: discovery of novel [1,2,4]Triazolo[1,5-a]pyrimidines using a structure-guided core-refining approach” (Eur J Med Chem, 2014).

Key:
[1] = tested on: Human immunodeficiency virus 1; assay: Antiviral activity against HIV-1 harboring wild-type reverse transcriptase; assay type: functional, organism-based
[2] = tested on: Human immunodeficiency virus 1; assay: Antiviral activity against HIV-1 harboring RT Y181C mutant; assay type: functional, organism-based
[3] = tested on: Human immunodeficiency virus 1; assay: Antiviral activity against HIV-1 harboring RT Y188L mutant; assay type: functional, organism-based
[4] = tested on: Human immunodeficiency virus 1; assay: Antiviral activity against HIV-1 harboring RT K103N/Y181C double mutant; assay type: functional, organism-based
[5] = Selectivity index, ratio of CC50 for mock-infected human MT4 cells to EC50 for HIV-1 RES056 harboring RT K103N/Y181C double mutant infected in human MT4 cells; assay type: toxicity, cell-based; conditions: read-out: Ratio CC50/EC50
Summary of the method: (§1)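 MT-4 cells resuspended at 6 × 10⁵ cells/ml, infected with HIV-1 IIIB, RES056 or HIV-2 ROD at 100-300 CCID50, or mock-infected; test compounds added from 10× stocks. After 5 days, viability read by MTT at 540 and 690 nm, median OD of two or three wells. EC50 = 50% protection from cytopathicity; CC50 = 50% viability loss in mock-infected cells; SI = CC50/EC50.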

[6] = Selectivity index, ratio of CC50 for mock-infected human MT4 cells to EC50 for HIV-2 ROD infected in human MT4 cells; assay type: toxicity, cell-based; conditions: mock-infected and infected with HIV-2 ROD, read-out: Ratio CC50/EC50; summary of the method: as §1
[7] = tested on: Human immunodeficiency virus 2; assay: Antiviral activity against HIV-2 ROD infected in human MT4 cells assessed as protection from viral cytopathicity after 5 days by MTT assay; assay type: functional, organism-based; conditions: Human immunodeficiency virus 2, ISOLATE ROD, MT4, 120 h
Summary of the method: (§2)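 MT-4 cells (6 × 10⁵ cells/ml) infected with HIV-1 IIIB or HIV-2 ROD stock at 100-300 CCID₅₀; compounds added as 10× stocks. After 5 days, viability read by MTT reduction at 540 and 690 nm, using median OD of two or three wells. EC₅₀ is the concentration giving 50% protection from viral cytopathicity.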

[8] = tested on: Human immunodeficiency virus 1; assay: Antiviral activity against HIV-1 RES056 harboring RT K103N/Y181C double mutant infected in human MT4 cells assessed as protection from viral cytopathicity after 5 days by MTT assay; assay type: functional, organism-based; conditions: Human immunodeficiency virus 1, RES056, MT4, 120 h; summary of the method: as §1
[9] = tested on: Human immunodeficiency virus 1; assay: Antiviral activity against HIV-1 3B infected in human MT4 cells assessed as protection from viral cytopathicity after 5 days by MTT assay; assay type: functional, organism-based; conditions: Human immunodeficiency virus 1, 3B, MT4, 120 h; summary of the method: as §2
[10] = Selectivity index, ratio of CC50 for mock-infected human MT4 cells to EC50 for HIV-1 3B infected in human MT4 cells; assay type: toxicity, cell-based; conditions: mock-infected and infected with HIV-1 3B, read-out: Ratio CC50/EC50; summary of the method: as §1
[11] = Cytotoxicity against mock-infected human MT4 cells after 5 days by MTT assay; assay type: cell-based
Summary of the method: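 Mock-infected MT-4 cells (6 × 10⁵ cells/ml) received culture medium in place of virus and were exposed to compounds added as 10× stocks. After 5 days, viability was read by MTT at 540 and 690 nm, using median OD of two or three wells. CC₅₀ is the concentration cutting viability by 50%. '>' marks the highest concentration tested without cytotoxicity.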

[12] = target: Human immunodeficiency virus type 1 reverse transcriptase (Human immunodeficiency virus 1, UniProt Q72547); assay: Inhibition of purified recombinant HIV-1 reverse transcriptase after 1 hr using biotin-labeled dUTP by digoxigenin-peroxidase assay
Summary of the method: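 Kit-based colorimetric ELISA with recombinant wild-type HIV-1 RT, poly(A)·oligo(dT)15 template/primer, dNTPs including digoxigenin- and biotin-labeled dUTP, in lysis buffer ± inhibitor, incubated 1 h at 37 °C. Product captured on streptavidin, detected with anti-DIG-peroxidase and ABTS, absorbance at 405 nm. Several concentrations tested; % inhibition taken relative to the no-inhibitor sample.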

Structure (SMILES): Cc1cc(C#N)cc(C)c1Oc1nc(Nc2ccc(C#N)cc2)nc2[nH]ccc12
- EC50 [1]: 0.00016 µM
- EC50 [2]: 0.0045 µM
- EC50 [3]: 0.004 µM
- EC50 [4]: 0.0078 µM

Structure (SMILES): Cc1cc(C#N)cc(C)c1Oc1nc(Nc2ccc(C#N)cc2)nc2cc[nH]c12
- EC50 [1]: 0.00025 µM
- EC50 [2]: 0.0014 µM
- EC50 [3]: 0.0011 µM
- EC50 [4]: 0.0038 µM

Structure (SMILES): Cc1cccc(C)c1Oc1cc(Nc2ccc(C#N)cc2)n2ncnc2n1
- selectivity ratio [5]: < 1
- selectivity ratio [6]: < 1
- EC50 [7]: > 253 µM
- EC50 [8]: > 253 µM
- EC50 [9]: 1.5 µM
- selectivity ratio [10]: 170
- CC50 at 120 h [11]: 253 µM

Structure (SMILES): Cc1cc(C)c(Oc2cc(Nc3ccc(C#N)cc3)n3ncnc3n2)c(C)c1
- selectivity ratio [5]: ≤ 2
- selectivity ratio [6]: < 1
- EC50 [7]: > 106 µM
- EC50 [8]: ≥ 50 µM
- EC50 [9]: 0.07 µM
- selectivity ratio [10]: 1450
- CC50 at 120 h [11]: 106 µM

Structure (SMILES): Cc1cc(Br)cc(C)c1Oc1cc(Nc2ccc(C#N)cc2)n2ncnc2n1
- selectivity ratio [5]: < 1
- selectivity ratio [6]: < 1
- EC50 [7]: > 128 µM
- EC50 [8]: > 128 µM
- EC50 [9]: 0.3 µM
- selectivity ratio [10]: 427
- CC50 at 120 h [11]: 128 µM

Structure (SMILES): N#Cc1ccc(Nc2cc(Oc3c(Cl)cc(Cl)cc3Cl)nc3ncnn23)cc1
- selectivity ratio [5]: < 1
- selectivity ratio [6]: < 1
- EC50 [7]: > 32 µM
- EC50 [8]: > 32 µM
- EC50 [9]: 0.3 µM
- selectivity ratio [10]: 109
- CC50 at 120 h [11]: 32 µM

Structure (SMILES): N#Cc1ccc(Nc2cc(Oc3c(F)cc(F)cc3F)nc3ncnn23)cc1
- selectivity ratio [5]: < 1
- selectivity ratio [6]: < 1
- EC50 [7]: > 174 µM
- EC50 [8]: > 174 µM
- EC50 [9]: > 174 µM
- selectivity ratio [10]: < 1
- CC50 at 120 h [11]: 174 µM

Structure (SMILES): Cc1cccc(C)c1Oc1cc(Nc2ccc(C#N)cc2)nc2ncnn12
- selectivity ratio [5]: < 1
- selectivity ratio [6]: < 1
- EC50 [7]: > 233 µM
- EC50 [8]: > 233 µM
- EC50 [9]: 1.3 µM
- selectivity ratio [10]: 182
- CC50 at 120 h [11]: 233 µM

Structure (SMILES): N#Cc1ccc(Nc2cc(Oc3c(Cl)cccc3Cl)n3ncnc3n2)cc1
- selectivity ratio [5]: < 1
- selectivity ratio [6]: < 1
- EC50 [7]: > 150 µM
- EC50 [8]: > 150 µM
- EC50 [9]: 3.4 µM
- selectivity ratio [10]: 44
- CC50 at 120 h [11]: 150 µM

Structure (SMILES): Cc1cc(C)c(Oc2cc(Nc3ccc(C#N)cc3)nc3ncnn23)c(C)c1
- selectivity ratio [5]: < 1
- selectivity ratio [6]: < 1
- EC50 [7]: > 164 µM
- EC50 [8]: > 164 µM
- EC50 [9]: 0.05 µM
- selectivity ratio [10]: 3200
- CC50 at 120 h [11]: 164 µM

Structure (SMILES): Cc1cc(C)c(Oc2cc(Nc3ccc([N+](=O)[O-])cc3)nc3ncnn23)c(C)c1
- selectivity ratio [5]: < 1
- selectivity ratio [6]: < 1
- EC50 [7]: > 33 µM
- EC50 [8]: > 33 µM
- EC50 [9]: 0.6 µM
- selectivity ratio [10]: 57
- CC50 at 120 h [11]: 33 µM

Structure (SMILES): Cc1cc(C)c(Oc2cc(Nc3ccc(Cl)cc3)nc3ncnn23)c(C)c1
- selectivity ratio [5]: < 1
- selectivity ratio [6]: < 1
- EC50 [7]: > 46 µM
- EC50 [8]: > 46 µM
- EC50 [9]: 0.05 µM
- selectivity ratio [10]: 864
- CC50 at 120 h [11]: 46 µM

Structure (SMILES): Cc1ccc(Nc2cc(Oc3c(C)cc(C)cc3C)n3ncnc3n2)cc1
- selectivity ratio [5]: < 1
- selectivity ratio [6]: < 1
- EC50 [7]: > 47 µM
- EC50 [8]: > 47 µM
- EC50 [9]: 0.07 µM
- selectivity ratio [10]: 649
- CC50 at 120 h [11]: 47 µM

Structure (SMILES): COc1ccc(Nc2cc(Oc3c(C)cc(C)cc3C)n3ncnc3n2)cc1
- selectivity ratio [5]: < 1
- selectivity ratio [6]: < 1
- EC50 [7]: > 37 µM
- EC50 [8]: > 37 µM
- EC50 [9]: 0.2 µM
- selectivity ratio [10]: 165
- CC50 at 120 h [11]: 37 µM

Structure (SMILES): Cc1cc(Br)cc(C)c1Oc1cc(Nc2ccc(C#N)cc2)nc2ncnn12
- selectivity ratio [5]: < 1
- selectivity ratio [6]: < 1
- EC50 [7]: > 136 µM
- EC50 [8]: > 136 µM
- EC50 [9]: 0.23 µM
- selectivity ratio [10]: 579
- CC50 at 120 h [11]: 136 µM

Structure (SMILES): Cc1cc(C#N)cc(C)c1Oc1cc(Nc2ccc(C#N)cc2)nc2ncnn12
- selectivity ratio [5]: < 1
- selectivity ratio [6]: < 1
- EC50 [7]: > 224 µM
- IC50 [12]: 0.39 µM
- EC50 [8]: > 224 µM
- EC50 [9]: 1.2 µM
- selectivity ratio [10]: 182
- CC50 at 120 h [11]: 224 µM

Structure (SMILES): Cc1cc(Cl)cc(C)c1Oc1cc(Nc2ccc(C#N)cc2)nc2ncnn12
- selectivity ratio [5]: < 1
- selectivity ratio [6]: < 1
- EC50 [7]: > 104 µM
- EC50 [8]: > 104 µM
- EC50 [9]: 0.4 µM
- selectivity ratio [10]: 256
- CC50 at 120 h [11]: 104 µM

Structure (SMILES): N#Cc1ccc(Nc2cc(Oc3c(Cl)cc(Cl)cc3Cl)n3ncnc3n2)cc1
- selectivity ratio [5]: < 1
- selectivity ratio [6]: < 1
- EC50 [7]: > 29 µM
- EC50 [8]: > 29 µM
- EC50 [9]: 0.6 µM
- selectivity ratio [10]: 47
- CC50 at 120 h [11]: 29 µM

Structure (SMILES): N#Cc1ccc(Nc2cc(Oc3c(Br)cc(Br)cc3Br)n3ncnc3n2)cc1
- selectivity ratio [5]: < 1
- selectivity ratio [6]: < 1
- EC50 [7]: > 47 µM
- EC50 [8]: > 47 µM
- EC50 [9]: 0.3 µM
- selectivity ratio [10]: 142
- CC50 at 120 h [11]: 47 µM

Structure (SMILES): Cc1cc(Br)c(Oc2cc(Nc3ccc(C#N)cc3)nc3ncnn23)c(Br)c1
- selectivity ratio [5]: < 1
- selectivity ratio [6]: < 1
- EC50 [7]: > 192 µM
- EC50 [8]: > 192 µM
- EC50 [9]: 0.05 µM
- selectivity ratio [10]: 3620
- CC50 at 120 h [11]: 192 µM

Structure (SMILES): Cc1cc(C)c(Nc2cc(Nc3ccc(C#N)cc3)nc3ncnn23)c(C)c1
- selectivity ratio [5]: 25
- selectivity ratio [6]: < 1
- EC50 [7]: > 190 µM
- EC50 [8]: 7.6 µM
- EC50 [9]: 0.02 µM
- selectivity ratio [10]: 8990
- CC50 at 120 h [11]: 190 µM

Structure (SMILES): Cc1cccc(C)c1Nc1cc(Nc2ccc(C#N)cc2)nc2ncnn12
- selectivity ratio [5]: < 1
- selectivity ratio [6]: < 1
- EC50 [7]: > 272 µM
- EC50 [8]: > 272 µM
- EC50 [9]: 2.1 µM
- selectivity ratio [10]: 127
- CC50 at 120 h [11]: 272 µM

Structure (SMILES): CC(C)Nc1cccnc1N1CCN(C(=O)c2cc3cc(NS(C)(=O)=O)ccc3[nH]2)CC1 [DELAVIRDINE]
- selectivity ratio [5]: 1
- EC50 [8]: > 36 µM
- EC50 [9]: 0.07 µM
- selectivity ratio [10]: > 494
- CC50 at 120 h [11]: > 36 µM

Structure (SMILES): Cc1ccnc2c1NC(=O)c1cccnc1N2C1CC1 [NEVIRAPINE]
- selectivity ratio [5]: > 5
- EC50 [8]: 2.9 µM
- EC50 [9]: 0.15 µM
- selectivity ratio [10]: > 14
- CC50 at 120 h [11]: > 15 µM
